ChEMBL document CHEMBL1926569, “Novel (E)-1-(4-methyl-2-(alkylamino)thiazol-5-yl)-3-arylprop-2-en-1-ones as potent antimicrobial agents” (2011)
Converted amounts (≈) assume the structure as drawn.

Assays:
Aspergillus ochraceus [1] = assay: Antifungal activity against Aspergillus ochraceus ATCC 12066 after 72 hrs by serial dilution technique; format: functional; details: ATCC 12066, 72 h
How it was run: (§1)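 Modified microdilution in 96-well plates. Fungi were kept on malt agar at 4 °C. Spores were washed off in sterile 0.85% saline with 0.1% Tween 80. Compounds were dissolved at 1 mg/ml in 5% DMSO with 0.1% Tween 80 and added to malt broth with inoculum. Plates were shaken at 160 rpm for 72 h at 28 °C. Duplicate, repeated three times.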

Escherichia coli [2] = assay: Antibacterial activity against Escherichia coli ATCC 35210 after 24 hrs by microdilution method; format: functional; details: ATCC 35210, 24 h
How it was run: (§2)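 Broth microdilution in 96-well plates. Bacterial suspensions were adjusted in sterile saline to 1.0 × 10⁵ CFU/ml, prepared daily and kept at 4 °C. Compound was added to LB broth with 1.0 × 10⁴ CFU per well and shaken at 160 rpm for 24 h at […] (so in the source). MIC is the lowest concentration with no visible growth under a binocular microscope. OD655 was also read. Duplicate, repeated three times.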

Trichoderma viride [3] = assay: Antifungal activity against Trichoderma viride IAM 5061 after 72 hrs by serial dilution technique; format: functional; details: IAM 5061, 72 h; how it was run: as §1
Listeria monocytogenes [4] = assay: Antibacterial activity against Listeria monocytogenes NCTC 7973 after 24 hrs by microdilution method; format: functional; details: NCTC 7973, 24 h; how it was run: as §2
Talaromyces funiculosus [5] = assay: Antifungal activity against Penicillium funiculosum ATCC 36839 after 72 hrs by serial dilution technique; format: functional; details: ATCC 36839, 72 h; how it was run: as §1
Penicillium ochrochloron [6] = assay: Antifungal activity against Penicillium ochrochloron ATCC 9112 after 72 hrs by serial dilution technique; format: functional; details: ATCC 9112, 72 h; how it was run: as §1
Trichoderma viride [7] = assay: Ratio of bifonazole to compound for Trichoderma viride IAM 5061; format: functional
Bacillus cereus [8] = assay: Antibacterial activity against clinical isolate of Bacillus cereus incubated for 24 hrs followed by serial sub-cultivation for 24 hrs by microdilution; format: functional
How it was run: (§3)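 MBC: after the 24 h LB broth microdilution (1.0 × 10⁴ CFU per well, 160 rpm), wells were serially sub-cultured into fresh broth plates and incubated a further 24 h. MBC is the lowest concentration with no visible growth, taken as 99.5% killing of the original inoculum. Duplicate, repeated three times.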

Aspergillus ochraceus [9] = assay: Ratio of bifonazole to compound for Aspergillus ochraceus ATCC 12066; format: functional
Aspergillus niger [10] = assay: Antifungal activity against Aspergillus niger ATCC 6275 after 72 hrs by serial dilution technique; format: functional; details: ATCC 6275, 72 h; how it was run: as §1
Aspergillus flavus [11] = assay: Antifungal activity against Aspergillus flavus ATCC 9643 incubated for 72 hrs followed by serial sub-cultivation for 72 hrs by serial dilution technique; format: functional; details: ATCC 9643, 72 h
How it was run: (§4)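 MFC: material from 72 h malt broth microdilution wells was serially sub-cultured into fresh broth plates and incubated a further 72 h at 28 °C. Fungicidal concentration is taken from growth after sub-culture. Duplicate, repeated three times.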

Penicillium ochrochloron [12] = assay: Ratio of bifonazole to compound for Penicillium ochrochloron ATCC 9112; format: functional
Talaromyces funiculosus [13] = assay: Antifungal activity against Penicillium funiculosum ATCC 36839 incubated for 72 hrs followed by serial sub-cultivation for 72 hrs by serial dilution technique; format: functional; details: ATCC 36839, 72 h; how it was run: as §4
Candida albicans [14] = assay: Antifungal activity against Candida albicans isolated from human after 72 hrs by serial dilution technique; format: functional; how it was run: as §1
Pseudomonas aeruginosa [15] = assay: Antibacterial activity against Pseudomonas aeruginosa ATCC 27853 after 24 hrs by microdilution method; format: functional; details: ATCC 27853, 24 h; how it was run: as §2
Listeria monocytogenes [16] = assay: Antibacterial activity against Listeria monocytogenes NCTC 7973 incubated for 24 hrs followed by serial sub-cultivation for 24 hrs by microdilution; format: functional; details: NCTC 7973, 24 h; how it was run: as §3
Pseudomonas aeruginosa [17] = assay: Antibacterial activity against Pseudomonas aeruginosa ATCC 27853 incubated for 24 hrs followed by serial sub-cultivation for 24 hrs by microdilution; format: functional; details: ATCC 27853, 24 h; how it was run: as §3
Penicillium ochrochloron [18] = assay: Antifungal activity against Penicillium ochrochloron ATCC 9112 incubated for 72 hrs followed by serial sub-cultivation for 72 hrs by serial dilution technique; format: functional; details: ATCC 9112, 72 h; how it was run: as §4
Enterococcus faecalis [19] = assay: Antibacterial activity against Enterococcus faecalis isolated from human after 24 hrs by microdilution method; format: functional; how it was run: as §2
Penicillium ochrochloron [20] = assay: Ratio of ketoconazole to compound for Penicillium ochrochloron ATCC 9112; format: functional
Aspergillus ochraceus [21] = assay: Ratio of ketoconazole to compound for Aspergillus ochraceus ATCC 12066; format: functional
Salmonella typhimurium [22] = assay: Antibacterial activity against Salmonella Typhimurium ATCC 13311 incubated for 24 hrs followed by serial sub-cultivation for 24 hrs by microdilution; format: functional, Salmonella enterica subsp. enterica serovar Typhimurium; details: Salmonella enterica, ATCC 13311, 24 h; how it was run: as §3
Candida albicans [23] = assay: Ratio of bifonazole to compound for Candida albicans isolated from human; format: functional
Aspergillus niger [24] = assay: Ratio of bifonazole to compound for Aspergillus niger ATCC 6275; format: functional
Escherichia coli [25] = assay: Antibacterial activity against Escherichia coli ATCC 35210 incubated for 24 hrs followed by serial sub-cultivation for 24 hrs by microdilution; format: functional; details: ATCC 35210, 24 h; how it was run: as §3
Candida albicans [26] = assay: Antifungal activity against Candida albicans isolated from human incubated for 72 hrs followed by serial sub-cultivation for 72 hrs by serial dilution technique; format: functional; how it was run: as §4
Salmonella typhimurium [27] = assay: Antibacterial activity against Salmonella Typhimurium ATCC 13311 after 24 hrs by microdilution method; format: functional, Salmonella enterica subsp. enterica serovar Typhimurium; details: Salmonella enterica, ATCC 13311, 24 h; how it was run: as §2
Candida albicans [28] = assay: Ratio of ketoconazole to compound for Candida albicans isolated from human; format: functional
Trichoderma viride [29] = assay: Antifungal activity against Trichoderma viride IAM 5061 incubated for 72 hrs followed by serial sub-cultivation for 72 hrs by serial dilution technique; format: functional; details: IAM 5061, 72 h; how it was run: as §4
Bacillus cereus [30] = assay: Antibacterial activity against clinical isolate of Bacillus cereus after 24 hrs by microdilution method; format: functional; how it was run: as §2
Aspergillus niger [31] = assay: Antifungal activity against Aspergillus niger ATCC 6275 incubated for 72 hrs followed by serial sub-cultivation for 72 hrs by serial dilution technique; format: functional; details: ATCC 6275, 72 h; how it was run: as §4
Aspergillus fumigatus [32] = assay: Ratio of ketoconazole to compound for Aspergillus fumigatus isolated from human; format: functional
Enterococcus faecalis [33] = assay: Antibacterial activity against Enterococcus faecalis isolated from human incubated for 24 hrs followed by serial sub-cultivation for 24 hrs by microdilution; format: functional; how it was run: as §3
Aspergillus fumigatus [34] = assay: Antifungal activity against Aspergillus fumigatus isolated from human incubated for 72 hrs followed by serial sub-cultivation for 72 hrs by serial dilution technique; format: functional; how it was run: as §4
Aspergillus flavus [35] = assay: Antifungal activity against Aspergillus flavus ATCC 9643 after 72 hrs by serial dilution technique; format: functional; details: ATCC 9643, 72 h; how it was run: as §1
Aspergillus ochraceus [36] = assay: Antifungal activity against Aspergillus ochraceus after 72 hrs by serial dilution technique
Micrococcus flavus [37] = assay: Antibacterial activity against Micrococcus flavus ATCC 10240 incubated for 24 hrs followed by serial sub-cultivation for 24 hrs by microdilution; format: functional; details: ATCC 10240, 24 h; how it was run: as §3
Aspergillus ochraceus [38] = assay: Antifungal activity against Aspergillus ochraceus ATCC 12066 incubated for 72 hrs followed by serial sub-cultivation for 72 hrs by serial dilution technique; format: functional; details: ATCC 12066, 72 h; how it was run: as §4
Micrococcus flavus [39] = assay: Antibacterial activity against Micrococcus flavus ATCC 10240 after 24 hrs by microdilution method; format: functional; details: ATCC 10240, 24 h; how it was run: as §2
Talaromyces funiculosus [40] = assay: Ratio of bifonazole to compound for Penicillium funiculosum ATCC 36839; format: functional
Staphylococcus aureus [41] = assay: Antibacterial activity against Staphylococcus aureus ATCC 6538 after 24 hrs by microdilution method; format: functional; details: ATCC 6538, 24 h; how it was run: as §2
Staphylococcus aureus [42] = assay: Antibacterial activity against Staphylococcus aureus ATCC 6538 incubated for 24 hrs followed by serial sub-cultivation for 24 hrs by microdilution method; format: functional; details: ATCC 6538, 24 h; how it was run: as §3
Pseudomonas aeruginosa [43] = assay: Ratio of ampicillin MIC to compound MIC for Pseudomonas aeruginosa ATCC 27853; format: functional

CCNc1nc(C)c(C(=O)/C=C/c2ccccc2OC)s1
MIC (Aspergillus ochraceus [1]): 66.2 µM (≈ 20 µg/mL) | MIC (Escherichia coli [2]): 82.8 µM (≈ 25 µg/mL) | MIC (Trichoderma viride [3]): 33.1 µM (≈ 10 µg/mL) | MIC (Listeria monocytogenes [4]): 82.8 µM (≈ 25 µg/mL) | MIC (Talaromyces funiculosus [5]): 33.1 µM (≈ 10 µg/mL) | MIC (Penicillium ochrochloron [6]): 66.2 µM (≈ 20 µg/mL) | Ratio (Trichoderma viride [7]): 10 | MBC (Bacillus cereus [8]): 82.8 µM (≈ 25 µg/mL) | Ratio (Aspergillus ochraceus [9]): 10 | MIC (Aspergillus niger [10]): 49.7 µM (≈ 15 µg/mL) | MFC (Aspergillus flavus [11]): 82.8 µM (≈ 25 µg/mL) | Ratio (Penicillium ochrochloron [12]): 10 | MFC (Talaromyces funiculosus [13]): 66.2 µM (≈ 20 µg/mL) | MIC (Candida albicans [14]): 33.1 µM (≈ 10 µg/mL) | MIC (Pseudomonas aeruginosa [15]): 82.8 µM (≈ 25 µg/mL) | MBC (Listeria monocytogenes [16]): 116 µM (≈ 35 µg/mL) | MBC (Pseudomonas aeruginosa [17]): 99.3 µM (≈ 30 µg/mL) | MFC (Penicillium ochrochloron [18]): 82.8 µM (≈ 25 µg/mL) | MIC (Enterococcus faecalis [19]): 82.8 µM (≈ 25 µg/mL) | Ratio (Penicillium ochrochloron [20]): 10 | Ratio (Aspergillus ochraceus [21]): 10 | MBC (Salmonella typhimurium [22]): 82.8 µM (≈ 25 µg/mL) | Ratio (Candida albicans [23]): 10 | Ratio (Aspergillus niger [24]): 10 | MBC (Escherichia coli [25]): 82.8 µM (≈ 25 µg/mL) | MFC (Candida albicans [26]): 66.2 µM (≈ 20 µg/mL) | MIC (Salmonella typhimurium [27]): 33.1 µM (≈ 10 µg/mL) | Ratio (Candida albicans [28]): 10 | MFC (Trichoderma viride [29]): 66.2 µM (≈ 20 µg/mL) | MIC (Bacillus cereus [30]): 66.2 µM (≈ 20 µg/mL) | MFC (Aspergillus niger [31]): 66.2 µM (≈ 20 µg/mL) | Ratio (Aspergillus fumigatus [32]): 10 | MBC (Enterococcus faecalis [33]): 82.8 µM (≈ 25 µg/mL) | MFC (Aspergillus fumigatus [34]): 66.2 µM (≈ 20 µg/mL) | MIC (Aspergillus flavus [35]): 66.2 µM (≈ 20 µg/mL) | MIC (Aspergillus ochraceus [36]): 49.7 µM (≈ 15 µg/mL) | MBC (Micrococcus flavus [37]): 82.8 µM (≈ 25 µg/mL) | MFC (Aspergillus ochraceus [38]): 82.8 µM (≈ 25 µg/mL) | MIC (Micrococcus flavus [39]): 31.3 µM (≈ 9.47 µg/mL) | Ratio (Talaromyces funiculosus [40]): 10 | MIC (Staphylococcus aureus [41]): 66.2 µM (≈ 20 µg/mL) | MBC (Staphylococcus aureus [42]): 99.3 µM (≈ 30 µg/mL) | Ratio (Pseudomonas aeruginosa [43]): 10
